# Published values from different studies.
# Each line is one published result; the experiments were not run side by side.
# Target: NUAK family SNF1-like kinase 2 (NUAK2, Homo sapiens, UniProt Q9H093)
# One construct used (Q9H093 1-628): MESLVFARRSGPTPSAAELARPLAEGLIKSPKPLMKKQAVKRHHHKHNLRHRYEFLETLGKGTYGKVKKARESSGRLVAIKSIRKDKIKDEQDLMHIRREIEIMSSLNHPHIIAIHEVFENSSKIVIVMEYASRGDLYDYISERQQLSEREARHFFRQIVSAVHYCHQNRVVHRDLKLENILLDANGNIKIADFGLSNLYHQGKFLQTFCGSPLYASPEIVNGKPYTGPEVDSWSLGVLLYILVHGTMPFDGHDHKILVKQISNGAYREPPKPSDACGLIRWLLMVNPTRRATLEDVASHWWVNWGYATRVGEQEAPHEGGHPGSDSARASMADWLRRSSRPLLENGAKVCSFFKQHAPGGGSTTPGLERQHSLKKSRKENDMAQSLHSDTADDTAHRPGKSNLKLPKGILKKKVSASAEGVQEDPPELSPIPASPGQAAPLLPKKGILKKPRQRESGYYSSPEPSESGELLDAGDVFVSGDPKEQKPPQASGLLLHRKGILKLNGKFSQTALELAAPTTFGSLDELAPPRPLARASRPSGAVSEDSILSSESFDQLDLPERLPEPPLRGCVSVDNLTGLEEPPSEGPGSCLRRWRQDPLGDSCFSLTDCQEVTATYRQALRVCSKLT
SMILES,effect on,action,method,tested at,quantity,result
O=C1Nc2ccc(Cl)cc2C1=Cc1cc(Cl)c(O)c(Cl)c1,cell-free assay,,,0.5 µM,remaining signal,78.7%
Cc1ccc(C(=O)Nc2ccc(CN3CCN(C)CC3)c(C(F)(F)F)c2)cc1C#Cc1cnc2cccnn12,enzyme activity,inhibitor,,23.5 nM,remaining activity,84%
O=C(Nc1cnn(-c2csc(C(=O)NC3COC3)c2)c1)Nc1c(F)cccc1Cl,enzyme activity,inhibitor,,5 µM,remaining activity,97.8%
COc1cc(-c2cn(C3CCc4c(F)cccc4N(CC(F)(F)F)C3=O)nn2)ccc1-n1cnc(C)c1 (centres unmarked),cell-free assay,,competition with immobilised ligand,1 µM,remaining binding,100%
CC/C(=N\NC(=O)NCc1cccc(O)c1)c1ccc(O)c(C)c1O,enzyme activity,inhibitor,,0.1 µM,inhibition,12.5%
N#CCCc1ccc2c(c1)-c1[nH]c3ccc([N+](=O)[O-])cc3c1CC(=O)N2,cell-free assay,,,0.5 µM,remaining signal,67.6%
COc1cc(Cl)c(C(=O)N[C@@H](CN[C@H]2CC[C@@H](N)CC2)Cc2ccc(C#N)cc2)cc1-c1ccc(CN[C@H](C)c2ccc(C)cc2)o1,enzyme activity,inhibitor,,1 µM,remaining activity,93%
Nc1ncnc2occ(-c3ccc(NC(=O)Nc4cc(C(F)(F)F)ccc4F)cc3)c12,cell-free assay,inhibitor,,20 µM,remaining signal,30%
C#Cc1cccc(Nc2ncnc3cc(OCCOC)c(OCCOC)cc23)c1,cell-free assay,,,0.5 µM,remaining signal,95.3%
CN(c1ccnc(CNc2nc(Nc3ccc4c(c3)CC(=O)N4)ncc2C(F)(F)F)n1)S(C)(=O)=O,cell-free assay,,competition with immobilised ligand,1 µM,remaining binding,7.6%
CC(C)(C)c1nc(-c2cccc(NS(=O)(=O)c3c(F)cccc3F)c2F)c(-c2ccnc(N)n2)s1,enzyme activity,inhibitor,radiometric,1 µM,remaining activity,90%
O=C(O)c1cc(-c2ccc(C3CCNCC3)cc2)c2ccc(-c3ccc(C(F)(F)F)cc3)cc2c1,cell-free assay,,competition with immobilised ligand,1 µM,remaining binding,100%
CC(C)(C)c1nc2c(s1)c1nc(N)ncc1c1ccc(NS(=O)(=O)c3c(F)cccc3F)c(F)c12,enzyme activity,inhibitor,radiometric,1 µM,remaining activity,81%
O=C(Nc1cnn(-c2csc(C(=O)NC3COC3)c2)c1)Nc1ccccc1Cl,enzyme activity,inhibitor,,5 µM,remaining activity,99.8%
CN1CC(Oc2cnc(C#N)cc2-c2ccn3nc(NC(=O)C4CC4)cc3c2)C1,enzyme activity,inhibitor,,1 µM,inhibition,-8%
COc1ccc2c(O[C@@H]3C[C@H]4C(=O)N[C@]5(C(=O)O)CC5/C=C\CCCCC[C@H](NC(=O)OC5CCCC5)C(=O)N4C3)cc(-c3csc(NC(=O)C(C)C)n3)nc2c1C (some centres unmarked),cell-free assay,,competition with immobilised ligand,1 µM,remaining binding,91%
CC(C)(O)[C@H]1CC[C@H](Nc2ccc3ncc(-c4cccc(C(F)(F)F)c4)n3n2)CC1,enzyme activity,inhibitor,,1 µM,remaining activity,84.9%
